Source: ChEMBL document CHEMBL3861974, “Discovery of a Selective Aurora A Kinase Inhibitor by Virtual Screening” (J Med Chem, 2016)
Calls of active or inactive are those of the source. The calls are words filed in the database; no cut-off is given here.

Assays:
Aurora kinase A [1] = target: T1, Aurora kinase A (Homo sapiens, UniProt O14965); experiment: Inhibition of His-tagged human Aurora A kinase ([…] residues) expressed in Escherichia coli BL21 (DE3) Rosetta cells using biotinylated STK2 substrate incubated for 30 mins by HTRF assay
T1 sequence (O14965 whole entry): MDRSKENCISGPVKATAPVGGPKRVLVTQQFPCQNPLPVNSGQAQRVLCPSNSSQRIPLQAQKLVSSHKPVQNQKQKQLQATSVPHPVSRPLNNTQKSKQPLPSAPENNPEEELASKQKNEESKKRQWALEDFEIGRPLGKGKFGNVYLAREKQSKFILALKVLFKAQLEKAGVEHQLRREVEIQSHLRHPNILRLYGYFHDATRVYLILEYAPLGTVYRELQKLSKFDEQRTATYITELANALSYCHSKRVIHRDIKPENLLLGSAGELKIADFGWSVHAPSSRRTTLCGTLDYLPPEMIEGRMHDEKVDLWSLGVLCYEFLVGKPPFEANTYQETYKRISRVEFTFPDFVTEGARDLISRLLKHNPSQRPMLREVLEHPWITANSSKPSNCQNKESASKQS

[2] = target: Aurora kinase B/Inner centromere protein (Homo sapiens, UniProt Q96GD4); experiment: Inhibition of Aurora-B/INCENP (unknown origin) using biotinylated STK2 substrate incubated for 30 mins by HTRF assay; type: protein-complex assay
How it was run: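 Biochemical kinase inhibition was read by HTRF with 20 µM ATP. Aurora B was assayed as its complex with the activator INCENP. For Aurora A, IC50 curves were recorded at different TPX2 concentrations.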

Homo sapiens = species: Homo sapiens; experiment: Selectivity index, ratio of IC50 for Aurora-B/INCENP (unknown origin) to IC50 for His-tagged human Aurora A kinase ([…] residues) expressed in Escherichia coli BL21 (DE3) Rosetta cells
Aurora kinase A [3] = target: T1, Aurora kinase A; experiment: Inhibition of Aurora A kinase autophosphorylation at Thr288 in human HeLa Kyoto cells incubated for 20 hrs; type: cell-based
Aurora kinase B [4] = target: T2, Aurora kinase B (Homo sapiens, UniProt Q96GD4); conditions: HeLa Kyoto, 2.5 uM
Aurora kinase B [5] = target: T2, Aurora kinase B; conditions: HeLa Kyoto, 2.5 uM; remark: listed apart in the source
HeLa Kyoto = experiment: Increase in mitotic index in human HeLa Kyoto cells incubated for 20 hrs; type: functional, cell-based
How it was run: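 HeLa Kyoto cells were incubated overnight with compound, and the fraction of mitotic cells was scored. The experiment was repeated twice; mean ± SD.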

Sequence of Aurora kinase B/Inner centromere protein (Q96GD4 whole entry): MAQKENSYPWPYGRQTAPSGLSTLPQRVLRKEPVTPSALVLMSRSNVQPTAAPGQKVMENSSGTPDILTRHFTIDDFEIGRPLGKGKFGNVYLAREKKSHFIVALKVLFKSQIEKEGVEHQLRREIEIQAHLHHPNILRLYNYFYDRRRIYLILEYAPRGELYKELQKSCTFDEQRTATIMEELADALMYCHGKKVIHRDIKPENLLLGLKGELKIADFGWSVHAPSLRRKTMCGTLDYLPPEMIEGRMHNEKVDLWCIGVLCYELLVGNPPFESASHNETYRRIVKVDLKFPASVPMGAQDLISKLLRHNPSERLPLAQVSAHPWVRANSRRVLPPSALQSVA
Sequence of Aurora kinase B/Inner centromere protein (Q9NQS7 whole entry, further chain): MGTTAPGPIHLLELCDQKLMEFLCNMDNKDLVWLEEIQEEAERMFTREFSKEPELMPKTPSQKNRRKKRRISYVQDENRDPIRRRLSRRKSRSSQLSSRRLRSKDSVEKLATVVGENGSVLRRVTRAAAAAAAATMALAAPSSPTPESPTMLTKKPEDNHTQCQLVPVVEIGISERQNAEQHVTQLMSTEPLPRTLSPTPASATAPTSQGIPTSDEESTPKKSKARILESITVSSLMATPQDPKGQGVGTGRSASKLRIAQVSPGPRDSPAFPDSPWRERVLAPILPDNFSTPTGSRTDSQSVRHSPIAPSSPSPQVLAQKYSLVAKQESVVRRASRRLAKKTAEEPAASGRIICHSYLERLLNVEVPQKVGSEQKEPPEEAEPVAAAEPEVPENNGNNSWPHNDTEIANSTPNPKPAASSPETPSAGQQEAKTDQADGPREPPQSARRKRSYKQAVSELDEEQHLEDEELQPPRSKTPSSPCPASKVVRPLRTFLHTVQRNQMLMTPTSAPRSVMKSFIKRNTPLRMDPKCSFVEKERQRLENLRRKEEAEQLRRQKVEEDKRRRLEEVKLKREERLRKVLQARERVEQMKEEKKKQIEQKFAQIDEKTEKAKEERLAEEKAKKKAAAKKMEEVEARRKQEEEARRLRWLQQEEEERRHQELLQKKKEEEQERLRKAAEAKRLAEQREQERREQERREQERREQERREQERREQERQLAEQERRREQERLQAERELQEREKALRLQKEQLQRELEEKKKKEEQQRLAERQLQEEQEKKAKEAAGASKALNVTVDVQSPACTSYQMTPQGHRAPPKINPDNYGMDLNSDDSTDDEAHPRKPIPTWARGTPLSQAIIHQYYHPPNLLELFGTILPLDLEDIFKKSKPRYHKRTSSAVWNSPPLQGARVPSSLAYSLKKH
T2 sequence (Q96GD4 whole entry): as the sequence (Q96GD4 whole entry) above

Compound | IC50 (Aurora kinase A [1]) [nM] | also measured
CCc1ccc(/N=C2\S/C(=C\c3ccnc(Nc4ccc(CO)cc4)c3)C(=O)N2C)cc1 | 130 | IC50 [2]: 2600 nM; Ratio IC50 (Homo sapiens): 20
CCc1ccc(/N=C2\SC(Cc3ccnc(Nc4ccc(C(=O)O)cn4)c3)C(=O)N2C)cc1 (racemic) | 24 | IC50 (Aurora kinase A [3]): 24 nM
CCc1ccc(/N=C2\S/C(=C\c3ccnc(Nc4ccc(-c5nnn[nH]5)cc4)c3)C(=O)N2C)cc1 | 25 | IC50 [2]: 830 nM; Ratio IC50 (Homo sapiens): 33
CCc1ccc(/N=C2\S/C(=C\c3ccnc(N)c3)C(=O)N2C)cc1 | 190 | IC50 [2]: 23000 nM; Ratio IC50 (Homo sapiens): 121
CCc1ccc(/N=C2\S/C(=C\c3ccncc3)C(=O)N2CC)cc1 | 380 | –
O=C(O)c1ccc2c(c1)[nH]c(=O)n2-c1nc2ccccc2[nH]1 | 3500 | –
Cc1ccc2[nH]c(-n3c(=O)[nH]c4ccccc43)nc2c1 | 7800 | –
CCc1ccccc1/N=C1\S/C(=C\c2ccncc2)C(=O)N1C | 52000 | –
CCc1ccc(/N=C2\S/C(=C\c3ccnc(NC(=O)CCC(=O)O)c3)C(=O)N2C)cc1 | 4 | IC50 [2]: 1700 nM; Ratio IC50 (Homo sapiens): 415
O=c1[nH]c2c(O)cccc2n1-c1nc2ccccc2[nH]1 | 21000 | –
O=c1[nH]c2ccccc2n1-c1nc2cc(Br)ccc2[nH]1 | 9000 | –
CCc1ccc(/N=C2\S/C(=C\c3ccncc3)C(=O)N2C)cc1 | 390 | –
CNC(=O)c1ccc2[nH]c(=O)n(-c3nc4ccccc4[nH]3)c2c1 | 11000 | –
COc1cc2c(Nc3ccc(NC(=O)c4ccccc4)cc3)ncnc2cc1OCCCN1CCOCC1 | – | inhibition (Aurora kinase B [4]): Active; inhibition (Aurora kinase B [5]): Active
Cc1cccc2[nH]c(-n3c(=O)[nH]c4ccccc43)nc12 | 14000 | –
CCc1ccc(/N=C2\SC3(CC3c3ccnc(N)c3)C(=O)N2C)cc1 (racemic) | 76000 | –
CCc1ccc(/N=C2/NC(=O)/C(=C/c3ccncc3)S2)cc1 | 430 | –
CCc1ccc(/N=C2\SC(Cc3ccnc(N)c3)C(=O)N2C)cc1 (racemic) | 1290 | –
CN1C(=O)/C(=C/c2ccncc2)S/C1=N\c1ccccc1 | 9000 | –
O=c1[nH]c2cc(Cl)ccc2n1-c1nc2ccccc2[nH]1 | > 200000 | –
CCc1ccc(/N=C2\S/C(=C\c3ccnc(NC(=O)CC(=O)O)c3)C(=O)N2C)cc1 | 6 | IC50 [2]: 2700 nM; Ratio IC50 (Homo sapiens): 450
CCc1cccc(/N=C2\S/C(=C\c3ccncc3)C(=O)N2C)c1 | 4900 | –
O=c1[nH]c2ccccc2n1-c1nc2ccccc2[nH]1 | 6500 to 7000 | –

Compound | IC50 (Aurora kinase A [1]) [nM] | also measured
O=C(O)c1ccc2[nH]c(=O)n(-c3nc4ccccc4[nH]3)c2c1 | 3500 | –
Cc1ccc(/N=C2\S/C(=C\c3ccncc3)C(=O)N2C)cc1C | 2000 | –
CN1C(=O)/C(=C/c2ccncc2)S/C1=N\c1ccc(C(F)(F)F)cc1 | 370 | –
CCc1ccc(/N=C2\S/C(=C\c3ccncc3)C(=O)N2CC2CCCCC2)cc1 | > 200000 | –
O=c1[nH]c2cccc(O)c2n1-c1nc2ccccc2[nH]1 | 15000 | –
CCc1ccc(/N=C2\S/C(=C\c3ccnc(Nc4ccc(C(=O)O)cc4)c3)C(=O)N2C)cc1 | 6.2 | IC50 [2]: 1540 nM; Ratio IC50 (Homo sapiens): 250
CN1C(=O)/C(=C/c2ccncc2)S/C1=N\c1ccc(C(C)(C)C)cc1 | 1600 | –
CNC(=O)c1ccc2c(c1)[nH]c(=O)n2-c1nc2ccccc2[nH]1 | > 50000 | –
COc1cc(Nc2ncc3c(n2)-c2ccc(Cl)cc2C(c2c(F)cccc2OC)=NC3)ccc1C(=O)O | – | Activity (HeLa Kyoto): Dose-dependent effect
CCc1ccc(/N=C2\S/C(=C\c3ccnc(Nc4ccccc4)c3)C(=O)N2C)cc1 | 600 | –
CCc1ccc(/N=C2\S/C(=C\c3ccnc(Nc4ccccn4)c3)C(=O)N2C)cc1 | 220 | –
O=c1[nH]c2ccc(Cl)cc2n1-c1nc2ccccc2[nH]1 | 23000 | –
CCc1ccc(/N=C2\S/C(=C\c3ccncc3)C(=O)N2CCOC)cc1 | 480 | –
CN1C(=O)/C(=C/c2ccncc2)S/C1=N\c1ccc(Br)cc1 | 300 | –
CC(C)c1ccc(/N=C2\S/C(=C\c3ccncc3)C(=O)N2C)cc1 | 780 | –
O=c1[nH]c2ccccc2n1-c1nc2cc(C(F)(F)F)ccc2[nH]1 | > 70000 | –
CCc1ccc(/N=C2\S/C(=C\c3ccnc(NC(=O)CCN)c3)C(=O)N2C)cc1 | 190 | IC50 [2]: 10000 nM; Ratio IC50 (Homo sapiens): 53
CCCCc1ccc(/N=C2\S/C(=C\c3ccncc3)C(=O)N2C)cc1 | 3300 | –
CCc1ccc(/N=C2\S/C(=C\c3ccnc(NC(=O)CCCC(=O)O)c3)C(=O)N2C)cc1 | 6.2 | IC50 [2]: 1400 nM; Ratio IC50 (Homo sapiens): 230
CCCc1ccc(/N=C2\S/C(=C\c3ccncc3)C(=O)N2C)cc1 | 1900 | –
CCc1ccc(/N=C2/SC3(CC3c3ccnc(N)c3)C(=O)N2C)cc1 (racemic) | > 200000 | –
O=c1[nH]c2ccc(O)cc2n1-c1nc2ccccc2[nH]1 | 12000 | –
